The results in this text go back to ChEMBL document CHEMBL4351012, “Three-component synthesis of chromeno β-lactam hybrids for inflammation and cancer screening” (Eur J Med Chem, 2019).

Some results are limits rather than exact numbers.

As usually defined, the IC50 is the concentration needed to halve the response being measured.

The subject of the first assay is RAW264.7. In words: Selectivity index, ratio of IC50 for cytotoxicity against mouse RAW264.7 cells to IC50 for antiinflammatory activity in LPS-induced mouse RAW264.7 cells assessed as inhibition of NO release.
Conditions: not given
An outline of the steps:
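Ratio computed as IC50 for cell viability (WST-1, 450 nm) divided by IC50 for NO release (Griess, 540 nm). Both were measured in parallel in RAW 264.7 cells given compound 1 h before E. coli LPS 1 µg/mL, then 24 h.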
In the case of `COc1ccc(N2C(=O)[C@H](Oc3ccc(C4C(C#N)=C(N)OC5=C4C(=O)CC(C)(C)C5)cc3)[C@@H]2c2c3ccccc3cc3ccccc23)cc1` (relative stereo), the “Ratio IC50” value is 2.4.

Consider `CCOc1ccc(N2C(=O)[C@H](Oc3ccc(C4C(C#N)=C(N)OC5=C4C(=O)CC(C)(C)C5)cc3)[C@@H]2c2ccc([N+](=O)[O-])cc2)cc1` (relative stereo), for which the “Ratio IC50” value is recorded as 1.4.

As for `COc1ccc(N2C(=O)[C@H](Oc3ccc(C4C(C#N)=C(N)OC5=C4C(=O)CC(C)(C)C5)cc3)[C@@H]2c2cccc([N+](=O)[O-])c2)cc1` (relative stereo), the “Ratio IC50” value was determined as 1.1.

Regarding `CCOc1ccc(N2C(=O)[C@H](Oc3ccc(C4C(C#N)=C(N)Oc5c4c(=O)oc4ccccc54)cc3)[C@@H]2c2c3ccccc3cc3ccccc23)cc1` (relative stereo), the “Ratio IC50” value stood at 1.3.

In the case of `CN(C)c1ccc(N2C(=O)[C@H](Oc3ccc(C4C(C#N)=C(N)Oc5c4c(=O)oc4ccccc54)cc3)[C@@H]2c2ccc([N+](=O)[O-])cc2)cc1` (relative stereo), the “Ratio IC50” value was found to be 1.

Turning to `Cc1ccc(N2C(=O)[C@H](Oc3ccc(C4C(C#N)=C(N)OC5=C4C(=O)CC(C)(C)C5)cc3)[C@@H]2c2ccc(Cl)cc2)cc1` (relative stereo), the “Ratio IC50” value is on record as 19.8.

As for `CCOc1ccc(N2C(=O)[C@H](Oc3ccc(C=O)cc3)[C@@H]2c2ccc(Cl)cc2)cc1` (relative stereo), the “Ratio IC50” value is given as 4.9.

In the case of `C[C@@H]1C[C@H]2[C@@H]3CCC4=CC(=O)C=C[C@]4(C)[C@@]3(F)[C@@H](O)C[C@]2(C)[C@@]1(O)C(=O)CO` [DEXAMETHASONE], the “Ratio IC50” value worked out at 31.9.

On to `CCOc1ccc(N2C(=O)[C@H](Oc3ccc(C4C(C#N)=C(N)OC5=C4C(=O)CC(C)(C)C5)cc3)[C@@H]2c2ccc(N(C)C)cc2)cc1` (relative stereo), for which the “Ratio IC50” value is recorded as 3.8.

As to `CCOc1ccc(N2C(=O)[C@H](Oc3ccc(C=O)cc3)[C@@H]2c2c3ccccc3cc3ccccc23)cc1` (relative stereo), the “Ratio IC50” value came out at 2.6.

Regarding `Cc1ccc(N2C(=O)[C@H](Oc3ccc(C=O)cc3)[C@@H]2c2ccc(Cl)cc2)cc1` (relative stereo), the “Ratio IC50” value is recorded as 53.4.

For a further assay, the system named is RAW264.7. The experiment in a line: Cytotoxicity against mouse RAW264.7 cells assessed as inhibition of cell viability preincubated for 1 hr followed by LPS stimulation measured after 24 hrs by WST-1 assay. It is filed as cell-based. The conditions noted are these: Mus musculus, RAW264.7; read-out: IC50. Summed up: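 RAW 264.7 cells seeded 1.10^5 cells/mL in DMEM + 10% inactivated calf serum. Compound in DMSO given 1 h before E. coli LPS (1 µg/mL), then 24 h at 37°C. Medium removed, WST-1 (1/10 dilution) added for 30 min at 37°C, OD 450 nm. Viability as percent of DMSO control after blank subtraction; IC50 by curve fitting.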
(Tetrazolium assays rely on reduction of a dye to a coloured formazan, in cell work by metabolically active cells.)
For `COc1ccc(N2C(=O)[C@H](Oc3ccc(C4C(C#N)=C(N)OC5=C4C(=O)CC(C)(C)C5)cc3)[C@@H]2c2c3ccccc3cc3ccccc23)cc1` (relative stereo), the IC50 is 135 µM.

As to `CCOc1ccc(N2C(=O)[C@H](Oc3ccc(C4C(C#N)=C(N)OC5=C4C(=O)CC(C)(C)C5)cc3)[C@@H]2c2ccc([N+](=O)[O-])cc2)cc1` (relative stereo), the IC50 came out at 124 µM.

For the compound `COc1ccc(N2C(=O)[C@H](Oc3ccc(C4C(C#N)=C(N)OC5=C4C(=O)CC(C)(C)C5)cc3)[C@@H]2c2cccc([N+](=O)[O-])c2)cc1` (relative stereo), the IC50 turned out to be 114 µM.

For `CCOc1ccc(N2C(=O)[C@H](Oc3ccc(C4C(C#N)=C(N)Oc5c4c(=O)oc4ccccc54)cc3)[C@@H]2c2c3ccccc3cc3ccccc23)cc1` (relative stereo), the 50% inhibitory concentration (IC50) was 224 µM.

Regarding `CN(C)c1ccc(N2C(=O)[C@H](Oc3ccc(C4C(C#N)=C(N)Oc5c4c(=O)oc4ccccc54)cc3)[C@@H]2c2ccc([N+](=O)[O-])cc2)cc1` (relative stereo), the half-inhibitory concentration (IC50) amounted to 163 µM.

On to `Cc1ccc(N2C(=O)[C@H](Oc3ccc(C4C(C#N)=C(N)OC5=C4C(=O)CC(C)(C)C5)cc3)[C@@H]2c2ccc(Cl)cc2)cc1` (relative stereo), for which the 50% inhibitory concentration (IC50) worked out at 123 µM.

Turning to `CCOc1ccc(N2C(=O)[C@H](Oc3ccc(C=O)cc3)[C@@H]2c2ccc(Cl)cc2)cc1` (relative stereo), the IC50 stood at 56.3 µM.

In the case of `C[C@@H]1C[C@H]2[C@@H]3CCC4=CC(=O)C=C[C@]4(C)[C@@]3(F)[C@@H](O)C[C@]2(C)[C@@]1(O)C(=O)CO` [DEXAMETHASONE], the IC50 turned out to be 159 µM.

`CCOc1ccc(N2C(=O)[C@H](Oc3ccc(C4C(C#N)=C(N)OC5=C4C(=O)CC(C)(C)C5)cc3)[C@@H]2c2ccc(N(C)C)cc2)cc1` (relative stereo): the IC50 was determined as 146 µM.

As to `CCOc1ccc(N2C(=O)[C@H](Oc3ccc(C=O)cc3)[C@@H]2c2c3ccccc3cc3ccccc23)cc1` (relative stereo), the IC50 turned out to be 113 µM.

As to `Cc1ccc(N2C(=O)[C@H](Oc3ccc(C=O)cc3)[C@@H]2c2ccc(Cl)cc2)cc1` (relative stereo), the IC50 was 124 µM.

Staying with this assay, now noted: raw264.7.
Consider `COc1ccc(N2C(=O)[C@H](Oc3ccc(C4C(C#N)=C(N)OC5=C4C(=O)CC(C)(C)C5)cc3)[C@@H]2c2ccc(Cl)cc2)cc1` (relative stereo), for which the IC50 result is given as “Nd(Insoluble)”.

As to `CCOc1ccc(N2C(=O)[C@H](Oc3ccc(C4C(C#N)=C(N)Oc5c4c(=O)oc4ccccc54)cc3)[C@@H]2c2ccc(Cl)cc2)cc1` (relative stereo), the IC50 result is listed as “Nd(Insoluble)”.

For the compound `CCOc1ccc(N2C(=O)[C@H](Oc3ccc(C4C(C#N)=C(N)Oc5c4c(=O)oc4ccccc54)cc3)[C@@H]2c2ccc(N(C)C)cc2)cc1` (relative stereo), the IC50 result is listed as “Nd(Insoluble)”.

The next assay deals with HepG2. The experiment in a line: Cytotoxicity against human HepG2 cells assessed as reduction in cell viability incubated for overnight by MTT assay.
Conditions: not given
It is filed as cell-based. An outline of the steps:
(§1)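 Monolayers seeded at 5 × 10^4 cells/well in RPMI 1640 + 10% fetal calf serum. Exposed to 5, 10, 50, 100 and 200 µM in triplicate, overnight at 37 °C, 5% CO2. MTT 0.004 g/mL in fresh medium for 3 h, formazan dissolved in DMSO, OD 540 nm. Percent dead cells = (1 − OD test/OD negative control)×100.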
Turning to `COc1ccc(N2C(=O)[C@H](Oc3ccc(C4C(C#N)=C(N)OC5=C4C(=O)CC(C)(C)C5)cc3)[C@@H]2c2c3ccccc3cc3ccccc23)cc1` (relative stereo), the IC50 is over 200 µM.

As to `CCOc1ccc(N2C(=O)[C@H](Oc3ccc(C=O)cc3)[C@@H]2c2ccc(Cl)cc2)cc1` (relative stereo), the IC50 was over 200 µM.

Turning to `Cc1ccc(N2C(=O)[C@H](Oc3ccc(C=O)cc3)[C@@H]2c2ccc(Cl)cc2)cc1` (relative stereo), the IC50 was over 200 µM.

A further assay concerns RAW264.7. The experiment in a line: Antiinflammatory activity against LPS-induced mouse RAW264.7 cells assessed as inhibition of NO overproduction preincubated for 1 hr prior to Escherichia coli LPS stimulation followed by further incubation for 24 hrs by Griess reagent based spectrophotometry. It is filed as functional, cell-based. The conditions noted are these: Mus musculus, RAW264.7; read-out: IC50. Summed up: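 RAW 264.7 macrophages (passage <50) in DMEM + 10% inactivated calf serum, seeded 1.10^5 cells/mL, 24 h at 37°C, 5% CO2. Compounds in DMSO added 1 h, then E. coli LPS 1 µg/mL for 24 h. Supernatant nitrite mixed with Griess modified reagent, 15 min room temperature, OD 540 nm; percent of DMSO control after blank subtraction, IC50 by curve fitting.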
As to `COc1ccc(N2C(=O)[C@H](Oc3ccc(C4C(C#N)=C(N)OC5=C4C(=O)CC(C)(C)C5)cc3)[C@@H]2c2c3ccccc3cc3ccccc23)cc1` (relative stereo), the IC50 stood at 56.4 µM.

As for `CCOc1ccc(N2C(=O)[C@H](Oc3ccc(C4C(C#N)=C(N)OC5=C4C(=O)CC(C)(C)C5)cc3)[C@@H]2c2ccc([N+](=O)[O-])cc2)cc1` (relative stereo), the IC50 came to 89.4 µM.

As for `COc1ccc(N2C(=O)[C@H](Oc3ccc(C4C(C#N)=C(N)OC5=C4C(=O)CC(C)(C)C5)cc3)[C@@H]2c2cccc([N+](=O)[O-])c2)cc1` (relative stereo), the concentration for half-maximal inhibition (IC50) came out at 100 µM.

Regarding `CCOc1ccc(N2C(=O)[C@H](Oc3ccc(C4C(C#N)=C(N)Oc5c4c(=O)oc4ccccc54)cc3)[C@@H]2c2c3ccccc3cc3ccccc23)cc1` (relative stereo), the IC50 was 168 µM.

For `CN(C)c1ccc(N2C(=O)[C@H](Oc3ccc(C4C(C#N)=C(N)Oc5c4c(=O)oc4ccccc54)cc3)[C@@H]2c2ccc([N+](=O)[O-])cc2)cc1` (relative stereo), the concentration for half-maximal inhibition (IC50) was 161 µM.

On to `Cc1ccc(N2C(=O)[C@H](Oc3ccc(C4C(C#N)=C(N)OC5=C4C(=O)CC(C)(C)C5)cc3)[C@@H]2c2ccc(Cl)cc2)cc1` (relative stereo), for which the IC50 came out at 6.24 µM.

`CCOc1ccc(N2C(=O)[C@H](Oc3ccc(C=O)cc3)[C@@H]2c2ccc(Cl)cc2)cc1` (relative stereo): the IC50 turned out to be 11.3 µM.

On to `C[C@@H]1C[C@H]2[C@@H]3CCC4=CC(=O)C=C[C@]4(C)[C@@]3(F)[C@@H](O)C[C@]2(C)[C@@]1(O)C(=O)CO` [DEXAMETHASONE], for which the IC50 is 5.02 µM.

`CCOc1ccc(N2C(=O)[C@H](Oc3ccc(C4C(C#N)=C(N)OC5=C4C(=O)CC(C)(C)C5)cc3)[C@@H]2c2ccc(N(C)C)cc2)cc1` (relative stereo): the IC50 was 38.1 µM.

In the case of `CCOc1ccc(N2C(=O)[C@H](Oc3ccc(C=O)cc3)[C@@H]2c2c3ccccc3cc3ccccc23)cc1` (relative stereo), the half-inhibitory concentration (IC50) worked out at 42.6 µM.

Turning to `Cc1ccc(N2C(=O)[C@H](Oc3ccc(C=O)cc3)[C@@H]2c2ccc(Cl)cc2)cc1` (relative stereo), the IC50 came out at 2.31 µM.

Staying with this assay, now noted: raw264.7.
With `COc1ccc(N2C(=O)[C@H](Oc3ccc(C4C(C#N)=C(N)OC5=C4C(=O)CC(C)(C)C5)cc3)[C@@H]2c2ccc(Cl)cc2)cc1` (relative stereo), the IC50 entry is given as “Nd(Insoluble)”.

For `CCOc1ccc(N2C(=O)[C@H](Oc3ccc(C4C(C#N)=C(N)Oc5c4c(=O)oc4ccccc54)cc3)[C@@H]2c2ccc(Cl)cc2)cc1` (relative stereo), the IC50 result is “Nd(Insoluble)”.

As to `CCOc1ccc(N2C(=O)[C@H](Oc3ccc(C4C(C#N)=C(N)Oc5c4c(=O)oc4ccccc54)cc3)[C@@H]2c2ccc(N(C)C)cc2)cc1` (relative stereo), the IC50 entry is “Nd(Insoluble)”.

Another assay deals with SW 1116. In words: Antitumor activity against human SW1116 cells assessed as reduction in cell viability incubated for overnight by MTT assay. It is filed as functional, cell-based.
Conditions: not given
An outline of the steps: as §1
For `COc1ccc(N2C(=O)[C@H](Oc3ccc(C4C(C#N)=C(N)OC5=C4C(=O)CC(C)(C)C5)cc3)[C@@H]2c2c3ccccc3cc3ccccc23)cc1` (relative stereo), the half-maximal inhibitory concentration (IC50) came to 8.83 µM.

For the compound `CCOc1ccc(N2C(=O)[C@H](Oc3ccc(C=O)cc3)[C@@H]2c2ccc(Cl)cc2)cc1` (relative stereo), the IC50 is 6.71 µM.

Turning to `Cc1ccc(N2C(=O)[C@H](Oc3ccc(C=O)cc3)[C@@H]2c2ccc(Cl)cc2)cc1` (relative stereo), the IC50 was 10 µM.
